Test results taken from ChEMBL document CHEMBL1125255, “Romazarit: a potential disease-modifying antirheumatic drug” (J Med Chem, 1991).

Columns and labels:
Rattus norvegicus [1] = assay: Radiographic change was judged in the area of the talus joint, using an arbitrary scoring system upon termination of the test (14 days dosing of 60 mg/kg) in a model of type II collagen arthritis in the rat.; assay type: functional; conditions: 336 h
Outline: (§1)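 Type II collagen arthritis rats, eight per group, oral sodium salts daily from grouping (day 1). Hind limbs X-rayed post mortem. Tibia/talus and tarsus damage scored 0–3 per foot by two observers and averaged; left and right summed (max 6). Compared with arthritic controls by Mann–Whitney U test.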

Rattus norvegicus [2] = assay: Compound was evaluated in developing adjuvant arthritis model rats for its effect on paw edema.; assay type: functional; parameters: concentration or dose not given beside the values
Outline: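 Female Allen and Hanbury hooded rats, five per group. Right hind paw injected sc on day 0 with heat-killed M. tuberculosis in paraffin oil (5 mg/mL). Compounds given orally as sodium salts in water. Paw volumes of both hind paws measured days 1–4, 1 h after dosing. Percent inhibition taken from area under the curve of the between-paw volume difference.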

Rattus norvegicus [3] = assay: Hepatic effect assessed by increase in liver weight after 14 days of dosing at 60 mg/kg orally.; assay type: functional
Outline: (§2)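 Type II collagen arthritis rats, eight per group, daily oral dosing as sodium salts in water for 14 days. Liver weight recorded at termination and expressed as percentage change versus normal animals.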

[4] = Partition coefficient (logP); assay type: physicochemical; conditions: octanol/water
Outline: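 Compound dissolved in disodium hydrogen phosphate/citric acid buffer pH 7.4 and partitioned against equal volume octan-1-ol. Buffer-phase UV absorbance read before and after partitioning near λmax. P′ from the octanol:buffer absorbance ratio.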

Rattus norvegicus [5] = assay: Hepatic effect assessed by increase in catalase levels after 14 days of dosing at 60 mg/kg orally.; assay type: functional
Outline: (§3)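 Type II collagen arthritis rats, eight per group, given oral sodium salts daily for 14 days. At termination liver homogenized in ice-cold 0.25 M sucrose and spun 2000 rpm 10 min. Catalase followed by decline in A240 from H2O2 breakdown, expressed as first-order rate constant K. Result given as % change versus normals.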

Rattus norvegicus [6] = species on record: Rattus norvegicus; assay: Percent decrease in serum haptoglobin evaluated in a developing adjuvant arthritis model rats.
[7] = biological target: Prostaglandin G/H synthase 1 (Ovis aries) (UniProt P05979); assay: Inhibition of prostaglandin synthetase in sheep seminal vesicle
Prostaglandin G/H synthase 1 (Ovis aries), sequence (P05979 whole entry, looked up): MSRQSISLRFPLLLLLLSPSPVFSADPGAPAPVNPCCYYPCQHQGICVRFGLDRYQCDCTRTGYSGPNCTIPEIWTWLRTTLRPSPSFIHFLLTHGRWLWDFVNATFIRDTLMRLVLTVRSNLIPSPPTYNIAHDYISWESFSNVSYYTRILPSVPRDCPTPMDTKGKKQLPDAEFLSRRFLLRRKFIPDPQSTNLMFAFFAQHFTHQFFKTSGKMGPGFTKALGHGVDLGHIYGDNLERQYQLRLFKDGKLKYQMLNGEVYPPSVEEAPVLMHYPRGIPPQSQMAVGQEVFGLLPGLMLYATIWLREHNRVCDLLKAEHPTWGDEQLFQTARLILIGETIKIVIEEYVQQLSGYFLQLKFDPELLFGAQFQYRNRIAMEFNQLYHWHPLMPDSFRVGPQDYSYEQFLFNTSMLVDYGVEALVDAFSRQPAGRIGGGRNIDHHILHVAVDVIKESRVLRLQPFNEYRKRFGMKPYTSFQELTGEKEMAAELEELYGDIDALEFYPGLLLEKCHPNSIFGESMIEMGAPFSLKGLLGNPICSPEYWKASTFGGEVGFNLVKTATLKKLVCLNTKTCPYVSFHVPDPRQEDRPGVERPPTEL

Rattus norvegicus [8] = assay: Radiographic change was judged in the area of the tarsus region, using an arbitrary scoring system upon termination of the test (14 days dosing of 60 mg/kg) in a model of type II collagen arthritis in the rat.; assay type: functional; conditions: 336 h; outline: as §1
Rattus norvegicus [9] = assay: Plasma level in type II collagen arthritis model after 14 days of dosing at 100 mg/kg.; assay type: functional, organism-based; parameters: dose 100 mg/kg
Outline: (§4)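 Type II collagen arthritis rats dosed orally for 14 days. Plasma drug level measured by reverse-phase C-18 HPLC with UV detection at 282 nm.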

Rattus norvegicus [10] = assay: Hepatic effect assessed by increase in liver weight after 14 days of dosing at 100 mg/kg orally.; assay type: functional; outline: as §2
Rattus norvegicus [11] = assay: Plasma level in type II collagen arthritis model after 14 days of dosing at 40 mg/kg.; assay type: functional, organism-based; parameters: dose 40 mg/kg; outline: as §4
Rattus norvegicus [12] = assay: Radiographic change was judged in the area of the talus joint, using an arbitrary scoring system upon termination of the test (14 days dosing of 60 mg/kg)in a model of type II collagen arthritis in the rat.; assay type: functional; conditions: 336 h; outline: as §1
Homo sapiens = species on record: Homo sapiens; assay: Inhibition of human PGE-2 production.; assay type: functional
Outline: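 Human blood mononuclear cells from healthy volunteers stimulated with 2.5 μg/mL phytohaemagglutinin and incubated 24 h with compound (sodium salt). PGE2 measured by RIA.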

Rattus norvegicus [13] = assay: Radiographic change was judged in the area of the talus joint, using an arbitrary scoring system upon termination of the test (14 days dosing of 20 mg/kg)in a model of type II collagen arthritis in the rat.; assay type: functional; conditions: 336 h; outline: as §1
Rattus norvegicus [14] = assay: Radiographic change was judged in the area of the tarsus region, using an arbitrary scoring system upon termination of the test (14 days dosing of 100 mg/kg)in a model of type II collagen arthritis in the rat.; assay type: functional; conditions: 336 h; outline: as §1
Rattus norvegicus [15] = assay: Hepatic effect assessed by increase in catalase levels after 14 days of dosing at 40 mg/kg orally.; assay type: functional; outline: as §3
Rattus norvegicus [16] = assay: Hepatic effect assessed by increase in liver weight after 14 days of dosing at 40 mg/kg orally.; assay type: functional; outline: as §2
Rattus norvegicus [17] = assay: Plasma level in type II collagen arthritis model after 14 days of dosing at 20 mg/kg.; assay type: functional, organism-based; parameters: dose 20 mg/kg; outline: as §4
[18] = […] level determined in rat type II collagen arthritis model after 14 days dosing of 60 mg/kg.; assay type: functional
Outline: (§5)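 Rat type II collagen arthritis, eight rats per group, daily oral dosing as sodium salts in water for 14 days. Plasma haptoglobin determined at termination and compared with normal and arthritic controls by Student's t test.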

Rattus norvegicus [19] = assay: Radiographic change was judged in the area of the talus joint, using an arbitrary scoring system upon termination of the test (14 days dosing of 40 mg/kg)in a model of type II collagen arthritis in the rat.; assay type: functional; conditions: 336 h; outline: as §1
Rattus norvegicus [20] = assay: Radiographic change was judged in the area of the tarsus region, using an arbitrary scoring system upon termination of the test (14 days dosing of 20 mg/kg)in a model of type II collagen arthritis in the rat.; assay type: functional; conditions: 336 h; outline: as §1
Cyclooxygenase = biological target: T1, Cyclooxygenase (Rattus norvegicus, UniProt P35355+Q63921); assay: Inhibition of prostaglandin synthetase in rat renal medulla; assay type: functional, tissue-based
T1 sequence (P35355 whole entry): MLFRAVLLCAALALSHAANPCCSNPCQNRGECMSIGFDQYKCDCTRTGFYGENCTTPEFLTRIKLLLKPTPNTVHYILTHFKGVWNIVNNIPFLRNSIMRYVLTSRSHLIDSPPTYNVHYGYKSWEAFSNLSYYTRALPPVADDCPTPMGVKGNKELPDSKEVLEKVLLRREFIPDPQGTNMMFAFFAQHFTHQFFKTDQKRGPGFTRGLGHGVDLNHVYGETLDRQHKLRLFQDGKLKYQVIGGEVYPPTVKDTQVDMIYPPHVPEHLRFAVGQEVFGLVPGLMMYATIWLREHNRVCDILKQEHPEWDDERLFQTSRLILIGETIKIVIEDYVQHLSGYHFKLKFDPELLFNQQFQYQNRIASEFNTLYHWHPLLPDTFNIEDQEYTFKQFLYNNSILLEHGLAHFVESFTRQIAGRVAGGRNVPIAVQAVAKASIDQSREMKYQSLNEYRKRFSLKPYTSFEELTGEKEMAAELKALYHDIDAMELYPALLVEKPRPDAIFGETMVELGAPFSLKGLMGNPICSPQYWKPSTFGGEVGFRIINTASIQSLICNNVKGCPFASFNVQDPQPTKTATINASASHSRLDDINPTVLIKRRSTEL
T1 sequence (Q63921 whole entry): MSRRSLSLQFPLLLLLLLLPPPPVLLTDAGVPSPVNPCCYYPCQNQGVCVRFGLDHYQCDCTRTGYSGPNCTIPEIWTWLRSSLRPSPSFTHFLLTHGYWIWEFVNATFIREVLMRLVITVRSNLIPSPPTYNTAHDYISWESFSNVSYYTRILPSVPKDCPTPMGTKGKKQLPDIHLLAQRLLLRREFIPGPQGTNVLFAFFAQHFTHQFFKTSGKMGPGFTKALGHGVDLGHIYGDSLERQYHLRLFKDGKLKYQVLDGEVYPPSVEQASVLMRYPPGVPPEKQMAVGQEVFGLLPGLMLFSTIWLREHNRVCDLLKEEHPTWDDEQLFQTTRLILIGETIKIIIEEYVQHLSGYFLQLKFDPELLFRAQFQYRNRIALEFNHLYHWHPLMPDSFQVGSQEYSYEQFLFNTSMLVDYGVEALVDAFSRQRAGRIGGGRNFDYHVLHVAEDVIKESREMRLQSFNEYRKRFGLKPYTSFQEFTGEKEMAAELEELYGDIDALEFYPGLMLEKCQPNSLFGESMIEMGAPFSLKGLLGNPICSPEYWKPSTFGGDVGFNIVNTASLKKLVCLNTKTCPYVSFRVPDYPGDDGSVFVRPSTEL
Outline: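 Same cyclooxygenase protocol run on rat renal medulla homogenate: 5 min 30 °C preincubation with glutathione 1 mM and adrenaline 625 μM. Prostaglandin/thromboxane area compared with the no-drug control.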

[21] = […] level determined in rat type II collagen arthritis model after 14 days dosing of 40 mg/kg.; assay type: functional; outline: as §5
[22] = biological target: Prostaglandin G/H synthase 1 (Ovis aries) (UniProt P05979); assay: Inhibition of prostaglandin synthetase in sheep seminal vesicle; remark: listed apart in the source
Rattus norvegicus [23] = assay: Hepatic effect assessed by increase in liver weight after 14 days of dosing at 20 mg/kg orally.; assay type: functional; outline: as §2
Rattus norvegicus [24] = assay: Hepatic effect assessed by increase in catalase levels after 14 days of dosing at 20 mg/kg orally.; assay type: functional; outline: as §3
[25] = […] level determined in rat type II collagen arthritis model after 14 days dosing of 20 mg/kg.; assay type: functional; outline: as §5
Rattus norvegicus [26] = assay: Radiographic change was judged in the area of the talus joint, using an arbitrary scoring system upon termination of the test (14 days dosing of 100 mg/kg)in a model of type II collagen arthritis in the rat.; assay type: functional; conditions: 336 h; outline: as §1
Rattus norvegicus [27] = assay: Hepatic effect assessed by increase in catalase levels after 14 days of dosing at 100 mg/kg orally.; assay type: functional; outline: as §3
[28] = […] level determined in rat type II collagen arthritis model after 14 days dosing of 100 mg/kg.; assay type: functional; outline: as §5
Rattus norvegicus [29] = assay: Radiographic change was judged in the area of the tarsus region, using an arbitrary scoring system upon termination of the test (14 days dosing of 60 mg/kg)in a model of type II collagen arthritis in the rat.; assay type: functional; conditions: 336 h; outline: as §1
Rattus norvegicus [30] = assay: Plasma level in type II collagen arthritis model after 14 days of dosing at 60 mg/kg.; assay type: functional, organism-based; parameters: dose 60 mg/kg; outline: as §4
Rattus norvegicus [31] = assay: Radiographic change was judged in the area of the tarsus region, using an arbitrary scoring system upon termination of the test (14 days dosing of 40 mg/kg)in a model of type II collagen arthritis in the rat.; assay type: functional; conditions: 336 h; outline: as §1

SMILES: CC(C)(OCc1ccc(-c2ccc(Cl)cc2)cc1)C(=O)O [CLOBUZARIT]
- inhibition in vivo at 60 mg/kg (Rattus norvegicus [1]): 64%
- Inhibition (Rattus norvegicus [2]): 48%
- Change (Rattus norvegicus [3]): 19%
- logP [4]: 1.52
- Change (Rattus norvegicus [5]): 164%
- Decrease (Rattus norvegicus [6]): 31%
- IC50 [7]: 950 µM
- inhibition in vivo at 60 mg/kg (Rattus norvegicus [8]): 41%

SMILES: Cc1nc(-c2ccc(Cl)cc2)oc1COC(C)(C)C(=O)O [ROMAZARIT]
- Plasma level (Rattus norvegicus [9]): 267 µg/mL
- Change (Rattus norvegicus [10]): 13%
- Plasma level (Rattus norvegicus [11]): 102 µg/mL
- inhibition in vivo at 60 mg/kg (Rattus norvegicus [12]): 63%
- IC50 (Homo sapiens): > 400 µM
- inhibition in vivo at 20 mg/kg (Rattus norvegicus [13]): 33%
- inhibition in vivo at 100 mg/kg (Rattus norvegicus [14]): 56%
- Change (Rattus norvegicus [15]): -34%
- Change (Rattus norvegicus [16]): -3%
- Inhibition (Rattus norvegicus [2]): 73%
- Plasma level (Rattus norvegicus [17]): 64 µg/mL
- Change (Rattus norvegicus [3]): 4%
- Haptoglobin [18]: 0.32 g/L
- logP [4]: 0.34
- inhibition in vivo at 40 mg/kg (Rattus norvegicus [19]): 40%
- inhibition in vivo at 20 mg/kg (Rattus norvegicus [20]): 7%
- IC50 (Cyclooxygenase): > 300 µM
- Haptoglobin [21]: 0.43 g/L
- IC50 [22]: 6500 µM
- Change (Rattus norvegicus [23]): -5%
- Change (Rattus norvegicus [5]): -7%
- Change (Rattus norvegicus [24]): -51%
- Decrease (Rattus norvegicus [6]): 26%
- Haptoglobin [25]: 0.31 g/L
- inhibition in vivo at 100 mg/kg (Rattus norvegicus [26]): 82%
- Change (Rattus norvegicus [27]): 19%
- Haptoglobin [28]: 0.34 g/L
- inhibition in vivo at 60 mg/kg (Rattus norvegicus [29]): 46%
- Plasma level (Rattus norvegicus [30]): 172 µg/mL
- inhibition in vivo at 40 mg/kg (Rattus norvegicus [31]): 35%
